Compound activity (PubChem BioAssay)
UPR CHOP act: apoptotic UPR (CHOP) activation | CHO-CHOP luciferase reporter, luminescence; percent of tunicamycin response over DMSO baseline | activation, % at 10 µM | 330,000 compounds, 0.34% hits | AID 449763;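 active means at 10 µM dose, activation of 40% or more, normalized to positive control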
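Assay system: CHO cells with stable CHOP pathway luciferase reporter; Buffer or medium: F12 plus 10% serum; Times: 16-18 h cell attachment, then 6 h compound exposure, 37 °C; Signal: luciferase luminescence; Read-out basis: percent activation relative to tunicamycin control; Control set: tunicamycin high control, DMSO low control.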
TMEM16A inh: inhibitors of mouse TMEM16A calcium-activated chloride channel | Q8BHY3 | HEK293 TMEM16A/YFP iodide influx fluorescence, ionomycin | normalized B-score (activity score, 25-100; higher = stronger inhibition) at 10 µM | 310,000 compounds, 1.2% hits | AID 588511;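 active means ratio plate-corrected score three or more library SD toward inhibition, starting fluorescence score within five deviations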;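 further: score derived from kinetic fluorescence span divided by baseline fluorescence per well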
Target sequence (Q8BHY3 whole entry, looked up): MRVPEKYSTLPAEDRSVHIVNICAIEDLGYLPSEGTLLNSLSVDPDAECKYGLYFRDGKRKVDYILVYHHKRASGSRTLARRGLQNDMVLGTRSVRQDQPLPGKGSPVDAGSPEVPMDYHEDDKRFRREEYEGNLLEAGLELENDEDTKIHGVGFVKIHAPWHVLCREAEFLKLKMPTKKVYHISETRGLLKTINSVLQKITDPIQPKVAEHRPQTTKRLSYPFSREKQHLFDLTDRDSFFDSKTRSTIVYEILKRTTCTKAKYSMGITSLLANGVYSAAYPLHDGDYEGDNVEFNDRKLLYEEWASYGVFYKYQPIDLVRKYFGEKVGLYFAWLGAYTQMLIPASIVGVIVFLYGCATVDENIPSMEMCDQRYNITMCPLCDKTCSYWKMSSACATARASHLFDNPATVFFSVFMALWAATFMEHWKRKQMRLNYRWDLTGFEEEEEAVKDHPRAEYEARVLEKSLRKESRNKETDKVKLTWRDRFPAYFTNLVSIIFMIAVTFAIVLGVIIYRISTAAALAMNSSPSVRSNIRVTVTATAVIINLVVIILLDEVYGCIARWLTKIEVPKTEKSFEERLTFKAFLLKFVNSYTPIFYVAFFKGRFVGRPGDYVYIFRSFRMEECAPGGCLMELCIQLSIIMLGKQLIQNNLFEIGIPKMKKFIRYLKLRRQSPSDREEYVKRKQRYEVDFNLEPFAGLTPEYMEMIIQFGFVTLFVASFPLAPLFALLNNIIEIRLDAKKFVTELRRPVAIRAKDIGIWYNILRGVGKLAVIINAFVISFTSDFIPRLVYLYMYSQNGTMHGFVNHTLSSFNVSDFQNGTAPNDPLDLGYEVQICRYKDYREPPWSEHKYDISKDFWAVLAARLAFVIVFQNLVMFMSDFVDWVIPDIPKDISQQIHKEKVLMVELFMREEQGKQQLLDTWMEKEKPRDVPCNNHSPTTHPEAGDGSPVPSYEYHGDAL
ANO1 activ: activators or potentiators of mouse TMEM16A chloride channel; B-score at 10 µM; AID 623877; HEK293 TMEM16A/YFP-H148Q/I152L, iodide quench fluorescence; hits give low values; 340,000 compounds, 0.3% hits;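 active means fluorescence-ratio B-score plate-corrected deviation score at least 3 library SD below zero, with starting fluorescence score within 5 deviations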;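 further: channel opened by trigger with iodide after compound preincubation; score built on the fluorescence ratio of max minus min over baseline; more negative score means more quench and so TMEM16A activation or potentiation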
Hep lipid drop: modulators of hepatic lipid droplet formation. 240,000 compounds, 0.4% hits. inhibition, % at 6.5 µM. AML12 mouse hepatocytes, oleate lipid droplets, BODIPY imaging;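 active means lipid droplet intensity inhibited by at least 50%, with more than 500 cells counted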
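Test system: AML12 hepatocytes (mouse); reagent: oleate loading, 100 µM; dosing: one dose, 6.5 µM compound; incubation: overnight exposure; signal: fluorescence imaging, 20x objective, two fields per well; read-out basis: % inhibition of corrected integrated BODIPY droplet signal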
XBP1 UPR activ: activators of adaptive arm of unfolded protein response (XBP1) | CHO-XBP1 luciferase reporter, IRE1-XBP1 UPR activation, luminescence; percent of tunicamycin response, DMSO as zero | activation, % at 20 µM | 330,000 compounds, 0.33% hits | AID 463104;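 active means versus positive control, 20 µM dose yields 30% or more activation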
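Test system: CHO-XBP1 luciferase reporter cells | Buffer or medium: Serum-containing F12 medium, 10% FBS | Schedule: 6 h compound exposure at 37 °C, 5% CO2 | Detection: Steady-Glo luciferase glow luminescence, 10 min after reagent addition | Read-out basis: Activation, % of tunicamycin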
CHOP inh: inhibitors of CHOP induction in ER stress response; CHO-K1 CHOP-promoter luciferase, tunicamycin-induced, 15-18 h; inhibition, % at 10 µM; 220,000 compounds, 3.8% hits; AID 2732;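 active means compounds that reduced the stress-induced luciferase reporter signal by more than about 70% of percent inhibition, limit read from the data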
Lipid drop inh: hepatic lipid droplet formation inhibition, confirmed; inhibition, % at 5.2 µM; 870 compounds, 65% hits; shares compounds with Hep lipid drop; AID 463183; AML12 mouse hepatocytes, BODIPY lipid droplet imaging; droplets induced with 100 µM oleic acid;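 active means inhibition of lipid droplet metric at least 50%, with more than 300 cells in each of four replicates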
AML12 cytotox: counter-screen for cytotoxicity in AML12 mouse hepatocytes. DAPI nuclear morphology cytotoxicity imaging; hits give high values; cells fed 100 µM oleate overnight. z-score at 5 µM. shares compounds with Hep lipid drop. 870 compounds, 3% hits. AID 463200; in the data active means z-score above about 6.3;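 further: compound exposure lasted overnight at 37 °C before fixation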
AML12 tox conf: confirmation of cytotoxicity in AML12 mouse hepatocytes; shares compounds with Hep lipid drop; AML12 mouse hepatocyte viability, ATP luminescence; cells loaded with 100 µM oleic acid; cytotoxicity, % at 50 µM; 530 tested, under 10 active;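 active means cytotoxicity above 50% in each of four replicates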;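 further: compound exposure lasted overnight at 37 °C before the ATP read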
Each line names hits and unclear results; the compound was inactive in the other large screens (follow-up assays come after a bar, where shown). An excerpt weighted towards active compounds, which were near 4.2% of everything screened.

Cc1cc(C=O)c(O)cc1O	Hep lipid drop 51.2 (no result: CHOP inh) | Lipid drop inh inactive | AML12 cytotox inactive
COc1ccc(-c2cnc(SCC(=O)Nc3nc(C(C)(C)C)cs3)n2Cc2ccco2)cc1	Hep lipid drop 64.2 | Lipid drop inh 93.8 | AML12 cytotox inactive | AML12 tox conf inactive
CCCCOc1ccccc1C(=O)N(Cc1ccco1)C1CCS(=O)(=O)C1 (stereo not given)	Hep lipid drop 50.9 (no result: CHOP inh) | Lipid drop inh inactive | AML12 cytotox inactive | AML12 tox conf inactive
Cc1ccc(NC(=O)CSc2nnc(C)c(=O)n2N)cc1Cl	Hep lipid drop 62.9 (no result: CHOP inh) | Lipid drop inh 97.2 | AML12 cytotox inactive | AML12 tox conf inactive
FC(F)(F)c1nnc2c(Sc3ccccc3)nc3ccccc3n12	none
CCC(=O)N(C)CCc1cc2c(c(OC)c1/C=N/NC(=O)c1ccc(Br)cc1)OCO2	none
Oc1oc(-c2cccc3ccccc23)nc1C=NCc1ccccc1	none (no result: UPR CHOP act, TMEM16A inh, ANO1 activ, Hep lipid drop, XBP1 UPR activ)
CC1CCCN(C2=C(NS(=O)(=O)c3ccc(Br)cc3)C(=O)c3ccccc3C2=O)C1 (stereo not given)	Hep lipid drop 50.4 (no result: CHOP inh) | Lipid drop inh 112.2 | AML12 cytotox inactive | AML12 tox conf inactive
Cc1ccc(CNC(=O)COc2ccc(C)nc2[N+](=O)[O-])cc1	none
CCCOC(=O)c1ccc(Oc2cn[nH]c2-c2ccc(O)cc2O)cc1	none
O=C1C(NS(=O)(=O)c2ccccc2)=C(N2CCN(c3ccc(F)cc3)CC2)C(=O)c2ccccc21	Hep lipid drop 79.3 | Lipid drop inh 80.8 | AML12 cytotox inactive | AML12 tox conf inactive
O=C1NC[C@@H](Cc2ccc(O)cc2)N(CCc2cccc3ccccc23)C1=O	none
CC1CCN(C2=C(NS(=O)(=O)c3ccc(Br)cc3)C(=O)c3ccccc3C2=O)CC1	Hep lipid drop 59.7 (no result: CHOP inh) | Lipid drop inh 114.4 | AML12 cytotox inactive | AML12 tox conf inactive
CC(C)N1CC(C(=O)Nc2cccc([N+](=O)[O-])c2)CC1=O (stereo not given)	none (no result: CHOP inh)
Cc1cccc(NC(=O)CSc2nnc(C)c(=O)n2N)c1	Hep lipid drop 55.9 | Lipid drop inh inactive | AML12 cytotox inactive | AML12 tox conf inactive
O=C(COC(=O)c1ccc(Cl)c([N+](=O)[O-])c1)NC1CCCC1	none (no result: CHOP inh)
COC(=O)c1cc(-c2ccc(OC)cc2)nc2nc(SC)[nH]c(=O)c12	Hep lipid drop 66.6 (no result: CHOP inh) | Lipid drop inh inactive | AML12 cytotox inactive
c1ccc2c(c1)CCCC2C1=NCCN1 (stereo not given)	Hep lipid drop 53.3 | Lipid drop inh inactive | AML12 cytotox inactive
Cc1ccc(OCC(=O)NCc2ccc3c(c2)OCO3)c([N+](=O)[O-])n1	Hep lipid drop 57.9 | Lipid drop inh inactive | AML12 cytotox inactive
COc1ccc(NC(=S)NC(=O)c2ccccc2Cl)cc1	Hep lipid drop 56.8 | Lipid drop inh inactive | AML12 cytotox inactive
CCOC(=O)c1cc(-c2ccc(C)cc2)nc2nc(SC)[nH]c(=O)c12	Hep lipid drop 104.3 | Lipid drop inh 107.2 | AML12 cytotox inactive
Cc1cc(N2CCOCC2)n2nc(C)c(-c3ccccc3Cl)c2n1	Hep lipid drop 78.2 (no result: CHOP inh) | Lipid drop inh 106.7 | AML12 cytotox inactive | AML12 tox conf inactive
CC1CCc2c(sc(NC(=O)Cn3cnc([N+](=O)[O-])n3)c2C(N)=O)C1 (stereo not given)	none
O=c1c(O)c(-c2ccccc2)oc2ccccc12	none (no result: UPR CHOP act, TMEM16A inh, Hep lipid drop, XBP1 UPR activ, CHOP inh)
COc1cc(NC(=O)c2cc(C)no2)c(OC)cc1Cl	none (no result: CHOP inh)
CCOc1ccc(/C=N/NC(=S)NC2CC3CC2C2C=CCC32)cc1 (stereo not given)	none
COc1ccc(S(=O)(=O)Nc2ccccc2C(=O)NCc2ccco2)cc1	none (no result: Hep lipid drop)
CCC(=O)Nc1c2c(nn1-c1ccc(C)cc1)CS(=O)(=O)C2	Hep lipid drop 57.0 (no result: CHOP inh) | Lipid drop inh inactive | AML12 cytotox inactive
COC(=O)CSc1nc(-c2ccccc2)nc2ccccc12	none
CCN(CC)C(=O)Cn1cc(C(=O)C(=O)N2CCN(c3ccc([N+](=O)[O-])cc3)CC2)c2ccccc21	none (no result: CHOP inh)
CN(C(=O)C=Cc1ccccc1)c1ccccc1	none (no result: UPR CHOP act, TMEM16A inh, Hep lipid drop, XBP1 UPR activ, CHOP inh)
CN=c1scc(-c2ccc([N+](=O)[O-])cc2)n1/N=C/c1ccco1	none
CCOc1ccc(CN(C)C(=O)CNC(=O)Cc2cccc3ccccc23)cc1	Hep lipid drop 77.0 (no result: CHOP inh) | Lipid drop inh 101.0 | AML12 cytotox inactive | AML12 tox conf inactive
Cc1cc(O)cc2c1C1CCC3(C)C(O)CCC3C1C=C2 (stereo not given)	none (no result: UPR CHOP act, TMEM16A inh, Hep lipid drop, XBP1 UPR activ, CHOP inh)
CC(Sc1nc(NCc2ccccc2)nc(N2CCOCC2)n1)C(=O)Nc1ccccc1 (stereo not given)	Hep lipid drop 58.6 | Lipid drop inh 99.2 | AML12 cytotox inactive | AML12 tox conf inactive
COC(=O)C1=C(C(=O)OC)[C@]2([C@@H]3CC=CCN[C@@H](Cc4ccccc4)C(=O)N3Cc3ccccc3)C=C[C@H]1O2	none (no result: UPR CHOP act, TMEM16A inh, Hep lipid drop, XBP1 UPR activ, CHOP inh)
O=C1C(NS(=O)(=O)c2cccs2)=C(N2CCN(c3cccc(Cl)c3)CC2)C(=O)c2ccccc21	Hep lipid drop 60.7, CHOP inh 72.7 | Lipid drop inh 111.8 | AML12 cytotox inactive | AML12 tox conf inactive
Cc1ccc(-c2c(C)nn3c(N4CCOCC4)cc(C)nc23)cc1	Hep lipid drop 70.6 (no result: CHOP inh) | Lipid drop inh 108.3 | AML12 cytotox inactive | AML12 tox conf inactive
O=C(CN1C(=O)NC2(CCOc3ccccc32)C1=O)c1ccc(Br)cc1 (stereo not given)	Hep lipid drop 65.8 (no result: CHOP inh) | Lipid drop inh 101.6 | AML12 cytotox inactive | AML12 tox conf inactive
CCc1ccc(CNC(=O)CCC(=O)N2Cc3cccc(OC)c3Oc3ncccc32)cc1	none (no result: CHOP inh)
Cc1ccccc1C(=O)Nc1cc(C(F)(F)F)ccc1-n1cncn1	none (no result: TMEM16A inh, Hep lipid drop, CHOP inh)
CCc1nc2ccccc2c(C(=O)OCC(=O)NCc2ccc3c(c2)OCO3)c1C	Hep lipid drop 78.9 | Lipid drop inh 92.2 | AML12 cytotox inactive | AML12 tox conf inactive
CCCc1nc2ccccc2c(C(=O)OC(C)C(=O)NCc2ccc3c(c2)OCO3)c1CC (stereo not given)	Hep lipid drop 84.0 | Lipid drop inh 103.2 | AML12 cytotox inactive | AML12 tox conf inactive
